From PubChem BioAssay
Sampled rows, rich in hits. Any-hit rate of the full collection: about 2.8%.
PAFAH1B3 inh: blocks human PAF acetylhydrolase 1B catalytic subunit 3. Q15102. recombinant PAFAH1B3, FP-rhodamine probe, fluorescence polarization. inhibition, % at 3.39 µM. 340,000 tested, 0.28% active. AID 492972;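 active = inhibition above the screen-wide average of all tested compounds plus 3 SD, cut at about 25% in these data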
HTRA1 inhibitor: HTRA1 (human) protease inhibition | inhibition, % at 5.96 µM | Q92743 | recombinant HTRA1, FP-rhodamine activity-based probe, fluorescence polarization | 340,000 tested, 0.5% active; in the data active = inhibition above about 36%
PAFAH1B2 FP inh: PAFAH1B2 (human) inhibition. P68402. recombinant PAFAH1B2, FP-rhodamine activity probe, fluorescence polarization. inhibition, % at 3.39 µM. 340,000 tested, 1.2% active;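 active = inhibition above the mean of all tested compounds plus 3 SD, cut at about 24% in these data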
mABHD4 FP: inhibitors of mouse ABHD4; purified mABHD4, FP-Rh probe fluorescence polarization; inhibition, % at 8.92 µM; 370,000 tested, 0.54% active;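 active = inhibition exceeding the mean over every tested compound plus 3 SD, cut at about 30% in these data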
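assay system = mABHD4 protein | compound dosing = single nominal dose of 8.92 µM, 0.89% DMSO final | read-out basis = percent inhibition of probe binding, normalized to plate controls | schedule = Enzyme–compound pre-incubation 45 min, then probe 60 min, both 25 °C | detection = fluorescence polarization, excitation 525 nm, emission 598 nm, BODIPY TMR filters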
PAFAH2 FP inh: inhibitors of human PAFAH2. 340,000 tested, 0.99% active. recombinant PAFAH2, FP-rhodamine activity probe, fluorescence polarization. AID 492956. inhibition, % at 3.39 µM;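 active = inhibition above the mean over all tested compounds plus 3 SD, cut at about 30% in these data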;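 note: inhibitors block probe labeling of enzyme so polarization drops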
pPAFAH inh: inhibitors of human plasma PAF acetylhydrolase (pPAFAH); inhibition, % at 3.39 µM; recombinant pPAFAH, FP-rhodamine probe fluorescence polarization; Q13093; 330,000 tested, 1.5% active; AID 463082;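 active = inhibition above the mean inhibition across the screen plus 3 SD, cut at about 25% in these data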;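 note: inhibitors block binding of the rhodamine activity-based probe so polarization drops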
Target sequence (Q13093 whole entry, looked up): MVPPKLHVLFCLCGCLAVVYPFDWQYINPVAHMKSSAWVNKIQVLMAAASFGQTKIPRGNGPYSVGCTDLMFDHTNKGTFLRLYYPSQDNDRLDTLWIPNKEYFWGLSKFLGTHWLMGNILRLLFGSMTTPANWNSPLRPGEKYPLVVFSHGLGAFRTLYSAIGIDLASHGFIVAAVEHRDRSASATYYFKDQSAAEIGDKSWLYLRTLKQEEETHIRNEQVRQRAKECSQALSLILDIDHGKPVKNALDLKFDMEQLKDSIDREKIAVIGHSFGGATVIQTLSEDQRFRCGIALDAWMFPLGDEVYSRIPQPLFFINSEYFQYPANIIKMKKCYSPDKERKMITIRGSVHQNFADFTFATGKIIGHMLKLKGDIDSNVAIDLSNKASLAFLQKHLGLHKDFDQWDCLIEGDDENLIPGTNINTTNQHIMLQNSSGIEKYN
pPAFAH confirm: confirmation of human plasma PAF acetylhydrolase (pPAFAH) inhibitors. shares compounds with pPAFAH inh. recombinant pPAFAH, FP-Rh probe fluorescence polarization. inhibition, % at 3.39 µM. 2,300 tested, 72% active;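 active = mean inhibition of the triplicate above the hit cutoff set for the earlier primary screen, cut at about 25% in these data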
Of the large screens only hits and unclear results are named; the others gave an inactive call (follow-up assays come after a bar, where shown).

C=CCCC(=O)N(Cc1ccccc1)c1ccccc1C(=O)Nc1cc(OC)ccc1OC	none (no result: PAFAH1B3 inh, HTRA1 inhibitor, PAFAH1B2 FP inh, PAFAH2 FP inh, pPAFAH inh)
CCOc1ccc(Nc2nc(NCC3CCCO3)c3ccccc3n2)cc1 (configuration not stated)	pPAFAH inh 67 | pPAFAH confirm 55
CN(C)c1ccnc(SCc2ccccc2Cl)c1C#N	pPAFAH inh 35 | pPAFAH confirm inactive
COCCN=C1Sc2nc3ccc(C)cc3cc2CN1Cc1ccco1	pPAFAH inh 64 | pPAFAH confirm 51
CCN(CC)C(=O)CC[C@@H]1CC[C@]2(CCCN(Cc3ccc(Cl)cc3)C2)O1	none (no result: PAFAH1B3 inh, HTRA1 inhibitor, PAFAH1B2 FP inh, PAFAH2 FP inh, pPAFAH inh)
O=S(=O)(c1ccc(Br)cc1)N1CCC2(CC1)OCCO2	PAFAH1B2 FP inh 27
CC1(C)CC(=O)C2=C(C1)c1c(ccc3ccccc13)NC2c1cc([N+](=O)[O-])cc([N+](=O)[O-])c1O (configuration not stated)	PAFAH1B2 FP inh 29, PAFAH2 FP inh 35, pPAFAH inh 41 | pPAFAH confirm 79
C=C(C)Cn1c(-c2ccc(OC)cc2)nc2ccccc21	pPAFAH inh 78 | pPAFAH confirm inactive
Nc1cccc(C2=Nc3cccc4cccc(c34)N2)c1	PAFAH1B3 inh 32.6, PAFAH1B2 FP inh 25.2
COC(=O)c1sc2ccccc2c1NC(=O)c1ccc(S(=O)(=O)N2CC(C)CC(C)C2)cc1 (configuration not stated)	none
COc1cccc(C(=O)Nc2cccc(C(=O)NC3=NN(c4c(Cl)cc(Cl)cc4Cl)C(=O)C3)c2)c1	pPAFAH inh 30
CCC(=O)N(C)C[C@@H]1[C@H](c2ccc(C3=CCCCC3)cc2)[C@H](CO)N1C(=O)CC	none (no result: PAFAH1B3 inh, HTRA1 inhibitor, PAFAH1B2 FP inh, PAFAH2 FP inh, pPAFAH inh)
COc1ccc(-n2c(SCC(=O)Nc3ccc(S(=O)(=O)Nc4nccs4)cc3)nnc2-c2cccs2)cc1	none (no result: PAFAH1B3 inh, HTRA1 inhibitor, PAFAH1B2 FP inh, PAFAH2 FP inh, pPAFAH inh)
COc1ccc(CC(=O)OCC(=O)Nc2cc(S(=O)(=O)N3CCOCC3)ccc2N2CCCC2)cc1	none
O=C(N[C@@H](Cc1cccnc1)C(=O)N1CCC[C@H]1C(=O)NCCc1ccccc1Cl)C1CCCC1	none (no result: PAFAH1B3 inh, HTRA1 inhibitor, PAFAH1B2 FP inh, PAFAH2 FP inh, pPAFAH inh)
Cc1nnc(NC(=O)C2CC(=O)N(c3ccc4c(c3)OCCO4)C2)s1 (configuration not stated)	none
O=S1(=O)c2ccc(N3CCN(Cc4ccccc4F)CC3)cc2Oc2ccccc2CN1Cc1cn(Cc2cccc(F)c2)nn1	none (no result: PAFAH1B3 inh, HTRA1 inhibitor, PAFAH1B2 FP inh, PAFAH2 FP inh, pPAFAH inh)
O=c1cc(-c2ccccc2)oc2cccc(O)c12	none (no result: pPAFAH inh)
O=C(Nc1nc(-c2ccco2)c(-c2ccco2)s1)C1CC(=O)N(c2ccc3c(c2)OCCO3)C1 (configuration not stated)	pPAFAH inh 47 | pPAFAH confirm 41
Cn1c(=O)c2nc3ccccc3nc2n(C)c1=O	none
O=C(CCO)c1ccc(O)cc1	pPAFAH inh 37 | pPAFAH confirm inactive
CC(=O)c1ccc(NCC(=O)N2CCN(S(=O)(=O)c3ccccc3)CC2)cc1	none
COC(=O)c1ccc(COC(=O)CNS(=O)(=O)c2ccccc2)cc1	none
CCOc1ccc(N2CC(C(=O)Nc3ccc(F)cc3F)CC2=O)cc1 (configuration not stated)	pPAFAH inh 37 | pPAFAH confirm inactive
COc1cc(-c2nc(-c3cccnc3)no2)cc(OC)c1OC	pPAFAH inh 40 | pPAFAH confirm inactive
CCOC(=O)Cc1cc(=O)n(-c2nc3ccccc3s2)[nH]1	HTRA1 inhibitor 49, PAFAH2 FP inh 31, pPAFAH inh 41 | pPAFAH confirm inactive
CCOc1ccc(N2CC(C(=O)Nc3ccccc3OC)CC2=O)cc1 (configuration not stated)	none
NC(=O)c1ccc[n+](CC(=O)OCCC23CC4CC(CC(C4)C2)C3)c1	PAFAH1B2 FP inh 26.2
COc1cc(C(=O)OCc2cccc(S(=O)(=O)N3CCOCC3)c2)ccc1OCC(C)C	none
O=C(O)CSc1cc(C(=O)c2ccccc2O)cn2c(=O)c3c(-c4ccccc4)csc3nc12	pPAFAH inh 65 | pPAFAH confirm 72
